Source: ChEMBL document CHEMBL4513216, “Probing the Open Global Health Chemical Diversity Library for Multistage-Active Starting Points for Next-Generation Antimalarials” (ACS Infect Dis, 2020)

Assay: Toxicity liver stage against HepG2, at 10uM
Type: cell-based
Design: test concentration 10 uM, cell line HepG2-A16-CD81EGFP
Details: human, HepG2-A16-CD81EGFP cells; read-out: INHIBITION
In short: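 Uninfected HepG2-A16-CD81EGFP cells, 3 × 10^3 per well, 1536-well, plated on prespotted compound at 10 μM final, parasite-free screening media added to match infected plates; puromycin 10 μM positive, DMSO 0.5% negative; run in parallel with 48 h PbLuc assay at 37 °C, 5% CO2; viability by CellTiter-Glo luminescence, normalized to controls.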

Compound | cytotoxicity at 10 µM
CN(C)CCCNC(=O)c1ccc(Cl)cc1Cl | -21%
Cn1c(CO)cnc1SC1CCCN(c2ccccc2F)C1=O (centres undefined) | -4%
CN(CCN1CCOCC1)C(=O)CCCc1ccccc1 | -8.28%
O=C(CN1CCOC(Cn2cccn2)C1)NCc1cccs1 (centres undefined) | -6.88%
CCCc1nc(CN2CCCN(Cc3nccn3C)CC2)no1 | -3.33%
CC1N(c2cnn(C)c2)C(=O)COC12CCN(Cc1ccoc1)CC2 (centres undefined) | 0.997%
Cc1ccnc(NC(=O)C2CCN(CCCc3cn[nH]c3)CC2)c1 | -49%
Cc1cc(C)n(C2CCCN(C(=O)c3cccc4c3OCO4)C2)n1 (centres undefined) | -3.88%
O=C(c1ccco1)N1CCCC2(CN(Cc3ccoc3)CCO2)C1 (centres undefined) | -2.59%
CCc1ccc(C(C)NC(=O)N2CCC(n3cncn3)CC2)cc1 (centres undefined) | -8.18%
Cc1nn(C)c(N2CCOCC2)c1CNC1CCc2cc(F)ccc21 (centres undefined) | -9.95%
Fc1cccnc1CN1CCCCC1c1ccn2ccnc2n1 (centres undefined) | 0.505%
CCSc1ncc(-c2cc(C3CCC3)nc(N)c2C#N)cn1 | 6.67%
Cc1nnc([C@H]2CC[C@@H]3[C@@H](CCN3Cc3c(C)noc3C)O2)o1 | -2.26%
CN(C)C(=O)N1CCN(Cc2nnc(C(C)(C)C)o2)CC1 | 0.278%
CC(C)c1noc(CN2CCC3(CCCO3)CCC2=O)n1 (centres undefined) | 0.145%
CC(CN1CCOCC1)N(Cc1ccccc1)Cc1ccncc1 (centres undefined) | 5.5%
O=C(NCC1(O)CCSC1)c1ccn(-c2ccccc2F)n1 (centres undefined) | 2.88%
C=C(C)COc1cccc(C(=O)N(CC)Cc2noc(C)n2)c1 | -4.15%
Cc1ccccc1-n1ncc2c(=O)n(CCN3CCCC3)cnc21 | -11.3%
CN(Cc1ccsc1)C(=O)Nc1ccc(S(C)(=O)=O)nc1 | 3.28%
O=C(c1ccccn1)N1C[C@@H](OCc2cccnc2)[C@H]2OCCC[C@@H]21 | -0.187%

Compound | cytotoxicity at 10 µM
N#Cc1cccc(CNc2ccc(F)cc2OCCO)c1 | -2.03%
O=C(Nc1ccc(-c2nnc[nH]2)cc1)C1CCN1Cc1ccccc1 (centres undefined) | 9.73%
CC(=O)N1CCC(C(=O)NCc2ncc(-c3ccccc3)o2)CC1 | -63.8%
Cc1nc[nH]c1CN1CCN(C(=O)CN2CCCC2)[C@H]2CS(=O)(=O)C[C@H]21 | -7.21%
Cc1noc(C)c1CN1C[C@@H](NS(=O)(=O)N(C)C)[C@H](C(C)C)C1 | 3.61%
COCc1cc(N(C)Cc2cc(C(C)(C)C)n[nH]2)ncn1 | -1.15%
Cc1nc(CN2C[C@@H]3CN(C(=O)c4ccoc4C)C[C@@H]3C2=O)cs1 | -76.8%
CCc1ccc(S(=O)(=O)NCCC(O)c2ccoc2)s1 (centres undefined) | -10.9%
COCC(=O)N1CC(=O)c2sc(Nc3ccc(F)cc3F)nc2C1 | -7.02%
Cc1csc(C(=O)N2CCC(S(C)(=O)=O)CC2)c1 | 2.7%
CCOCC1CN(Cc2ccco2)Cc2nccn2C1 (centres undefined) | -142%
Cn1cc(CN2CCC(c3cc(COc4cccc(Cl)c4)[nH]n3)C2)cn1 (centres undefined) | -2.93%
O=C(NCCNc1ccccn1)Nc1cc(C(F)(F)F)c[nH]c1=O | -16.5%
COc1cc(CCNC(=O)NCCC2CCCO2)ccc1C (centres undefined) | 9.92%
COc1cccc(CN2C[C@@H]3COC[C@]3(CNC(=O)C3CC3)C2)c1 | -99%
CN(C)C(=O)CN1CCOCC2(CCN(CC3CCOC3)CC2)C1 (centres undefined) | 7.54%
CCCS(=O)(=O)N1C[C@H]2CC[C@@H](C1)N(Cc1cscn1)C2=O | 12.8%
CN(CCOc1ccccc1F)S(=O)(=O)CC1CCOCC1 | 6.47%
CC(C)(C)c1nc(CNC(=O)N2CCc3ccccc3C2CO)no1 (centres undefined) | 6.56%
CN(C)c1ccc(NC(=O)NCC2CCOC2)cn1 (centres undefined) | -6.8%
CS(=O)(=O)NCc1cc2n(n1)CCCN(Cc1cccc(C#N)c1)C2 | -8.33%
OC1(CNCCc2nc3c(s2)CCCC3)CCNC1 (centres undefined) | 1.44%

Compound | cytotoxicity at 10 µM
COc1cccc(OC2CN(C(=O)C3CCCN(C(=O)N(C)C)C3)C2)c1 (centres undefined) | 0.754%
Cc1cc(Br)oc1C(=O)N1CCCN(CC(N)=O)CC1 | 0.71%
Cc1ccc2c(c1)CN(C(=O)c1ccncc1)C(CN(C)C)CO2 (centres undefined) | -13.5%
COCC(=O)N1CC[C@]2(O)CCN(Cc3ccsc3)C[C@@H]2C1 | 0.196%
O=C(c1cnoc1)N1CCC[C@]2(C[C@@H](Oc3ccccn3)CO2)C1 | -5.96%
CN1CCN(C2COC3(CCN(c4ccc(C#N)cc4)CC3)C2)CC1 (centres undefined) | 8.95%
CC(C)CC(=O)Nc1ccc2c(c1)ncn2CC(=O)NCCN(C)C | -7.58%
COCCNC(=O)[C@]12COC[C@H]1CN(C1CCOCC1)C2 | -109%
Cc1ccc(S(=O)(=O)N2CCC(Cn3cc(C(C)(C)N)nn3)CC2)s1 | 6.74%
Cc1nn(-c2ccccn2)c2c1C(c1cnn(C)c1)SCC(=O)N2 (centres undefined) | -44.1%
NC(=O)[C@@H]1Cc2ccccc2CN1CCc1cccs1 | 0.436%
c1cc(-c2ccc3nc(C4CCN(CC5CC5)CC4)nn3c2)cs1 | -12.2%
COCCNc1ncc(-c2onc(C)c2C)c(-c2ccco2)n1 | 5.92%
Cc1noc(C)c1CNC(=O)N(C)C1CCN(c2ccccc2)C1=O (centres undefined) | -8.63%
O=C(CN1C=Nc2ccccc2S1(=O)=O)NCC1CC1 | -10.2%
CC(NC(N)=O)C(=O)Nc1ccc(OCc2cccc(F)c2)c(F)c1 (centres undefined) | -12.3%
Cc1cc2ccccc2n1CC(=O)NC(C)C(=O)N1CCOCC1 (centres undefined) | 3.57%
Cc1csc2ncn(C(C)Cc3cccnc3)c(=O)c12 (centres undefined) | 6.9%
CC(C)c1ncc(-c2cc(C3CCC3)nc(N)c2C#N)cn1 | -16.1%
CCN(CC)C(=O)C1CCCN1C(=O)c1cccc(-n2cnnn2)c1 (centres undefined) | -14.9%
O=C(c1ccco1)N1CCOC2(COCCN(c3ncccn3)C2)C1 (centres undefined) | -102%
NC(=O)c1cccc(OCC(=O)N2CCCC(n3cccn3)C2)c1 (centres undefined) | -13.5%

Compound | cytotoxicity at 10 µM
Cc1nc(CNC(=O)Nc2ccc3c(c2)CCCC(=O)N3)sc1C | 5.06%
Cc1ccc2[nH]c(C(=O)NCCCn3ccnn3)c(C)c2c1 | 5.36%
Cc1oc(C)c(C(=O)NCc2cccc(NC(=O)CN(C)C)c2)c1C | -6.54%
O=C(NCC(F)(F)F)c1nnn(-c2ccccc2)c1C(F)(F)F | 4.39%
CN(C)CCN(C)C(=O)NC1CCC(Oc2ccccc2C#N)CC1 (centres undefined) | -21.8%
CCC1(c2ccc(NS(=O)(=O)N(C)C)cc2)CCC(=O)NC1=O (centres undefined) | -7.19%
O=C(COCC1CC1)Nc1cc(-c2ccc(Br)s2)n[nH]1 | -155%
COc1ccc(C)cc1C(=O)NC(CC(=O)O)c1cccs1 (centres undefined) | -16.3%
CN(CCc1ccccn1)C(=O)CCC1CCCN(c2cnccn2)C1 (centres undefined) | 4.13%
CNC(=O)C1CCN(c2cc(C3CCNCC3)nc(C)n2)C1 (centres undefined) | -6.43%
O=C(NCc1cccnc1-n1cncn1)c1cc(Cl)ccn1 | -3.76%
CCCc1noc(CNc2cc(C[S+](C)[O-])ccc2Cl)n1 (centres undefined) | -5.18%
Cc1nc(CO[C@H]2CN(C(=O)c3cccnc3)[C@@H]3COC[C@H]23)cs1 | -110%
CC(NS(C)(=O)=O)c1nc(-c2ccc(Br)cc2)no1 (centres undefined) | 4.29%
O=C(NCc1cc(Br)cs1)Nc1cn[nH]c1 | 5.85%
NC(=O)C1(Cc2ccc(-c3ccccc3)cc2)CCNC1 (centres undefined) | 11.5%
Cc1ncc(CNCC(C)O)c2cc(C(=O)c3ccc(Br)cc3)oc12 (centres undefined) | 1.39%
c1cncc(CN2CCCC3(COCCN(c4nccs4)C3)C2)c1 (centres undefined) | -80.4%
CC(C)NC(=O)C1CN(C(=O)Nc2ccc(F)cc2)CC12CCOCC2 (centres undefined) | -80.9%
CC(C)N1CCC2(CC1)C(=O)N(c1cccnc1)c1c(F)cccc12 | 7.13%
Cc1ccc(-c2nnc(CCC(=O)N3CCCC3c3ccc[nH]3)o2)cc1 (centres undefined) | -1.31%
CNc1ncc(CN(C)C(=O)c2cccc(Cn3cccn3)c2)cn1 | 1.32%

Compound | cytotoxicity at 10 µM
Cn1cccc1C(=O)NC[C@H]1C[C@@H]2CN(C(=O)c3ccno3)C[C@H]2O1 | 0.903%
COCCC(=O)N1CCCC2(CCN(c3ccccc3)C2=O)C1 (centres undefined) | -1.66%
CC(=O)c1cc(CN2C[C@@H]3CC[C@H]2CN(S(C)(=O)=O)C3)cs1 | 8.35%
CC(C)c1ccc(C(O)CN2CCN(Cc3nccn3C)CC2)cc1 (centres undefined) | -38.3%
CC(=O)NC(C)C(=O)NCc1ccc(N2CCNC(=O)C2)cc1 (centres undefined) | 2.03%
COC1C[C@@H]2CN(C(=O)c3cc4cccc(F)c4[nH]3)C[C@@H]2C1 (some centres undefined) | 1.51%
CC(NC(=O)c1cccc(CN2CCN(C)CC2)c1)c1nccs1 (centres undefined) | -4.28%
Cc1csc(C(Cc2cccs2)NCc2cc3c(cc2C)OCO3)n1 (centres undefined) | -8.9%
CCc1nnc(C2Cc3ccccc3CN2Cc2nc(C3CC3)no2)o1 (centres undefined) | -8.03%
Cn1cnc2c1CCN(CC(O)c1ccc(S(C)(=O)=O)cc1)C2 (centres undefined) | -3.3%
Cc1noc2ncnc(NC(CC(C)(C)C)c3cccnc3)c12 (centres undefined) | 1.41%
CC(C)N1CCO[C@H]2CN(C(=O)c3ccccn3)C[C@H]21 | -67.6%
Cc1nc(C)n(CC2CCCN(Cc3cn4c(C)cccc4n3)C2)n1 (centres undefined) | -6.01%
CCN(CC)S(=O)(=O)CCNc1ncnc2cc(F)c(F)cc12 | 25.9%
CCNC(=O)NC(C)(C)C(=O)NCCc1csc2ccccc12 | -15.5%
CCCNC(=O)c1sccc1N(C)S(=O)(=O)c1ccc(Cl)cc1 | 9.22%
CSc1ccccc1C(C(=O)O)N1CCN(Cc2ccccn2)CC1 (centres undefined) | -36.2%
Cc1ccc(CNCc2c(C)nn(C)c2N(C)C)cn1 | 4.65%
Cc1nc(N(C)C)nc(-c2cccc(-c3ccn(CCCF)n3)c2)c1C | 3.7%
CC(C(=O)NCCN1CCCCCC1)n1cncn1 (centres undefined) | -1.4%
COCCNC(=O)Cn1nc(C(C)C)c2cnn(C(C)(C)C)c2c1=O | -21.9%
